High-throughput results from PubChem.
This is a sample that favours compounds with a hit; in the whole collection about 4.7% have one here.
MC4R ag barr – human MC4R agonism via beta-arrestin | P32245 | U2OS MC4R beta-arrestin complementation, luminescence; percent of melanotan II response, DMSO zero | activation, % at 8.9 µM | 360,000 compounds, 0.98% hits;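 active = activation above a per-plate cutoff, the mean activation of sample wells on that plate plus 3 SD, cut at about 8% in these data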
HTR2A ag – mouse HTR2A agonism via beta-arrestin recruitment; P35363; CHO-K1 mHTR2A beta-arrestin complementation, luminescence; percent of 30 µM serotonin response; activation, % at 7.6 µM; 360,000 compounds, 0.66% hits;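 active = activation above a run cutoff, the mean activation of all tested compounds plus 3 SD, cut at about 14% in these data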;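 note: 0% = plate median of compound wells and 100% = 30 µM serotonin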
Target sequence (P35363 whole entry, looked up): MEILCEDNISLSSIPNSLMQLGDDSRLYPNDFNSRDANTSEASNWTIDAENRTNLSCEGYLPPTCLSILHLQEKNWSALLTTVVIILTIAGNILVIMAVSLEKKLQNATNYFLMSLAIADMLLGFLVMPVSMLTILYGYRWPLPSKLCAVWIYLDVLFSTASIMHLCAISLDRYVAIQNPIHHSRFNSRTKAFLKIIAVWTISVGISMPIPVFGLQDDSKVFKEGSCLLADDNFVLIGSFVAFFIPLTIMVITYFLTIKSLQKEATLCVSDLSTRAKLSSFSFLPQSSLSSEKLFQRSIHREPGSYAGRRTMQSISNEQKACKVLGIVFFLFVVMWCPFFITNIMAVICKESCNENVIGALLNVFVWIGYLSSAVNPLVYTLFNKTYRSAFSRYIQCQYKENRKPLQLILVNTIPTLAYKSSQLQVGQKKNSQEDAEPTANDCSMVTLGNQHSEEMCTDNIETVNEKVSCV
AHR act – activators of human aryl hydrocarbon receptor | P35869 | AHR-responsive luciferase reporter cells, luminescence | activation, % at 5 µM | 320,000 compounds, 2.5% hits; in the data active = activation above about 47%;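 note: 0% = vehicle wells and 100% = reference agonist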
MC4R antag cAMP – antagonists of human melanocortin 4 receptor (MC4R). P32245. AID 540295. inhibition, % at 6.5 µM. MC4R-expressing cells, MTII-stimulated cAMP, LANCE TR-FRET. 360,000 compounds, 0.48% hits;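 active = inhibition above its plate's cutoff, the mean of tested wells on that plate plus 3 SD, cut at about 29% in these data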;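 note: 0% = Melanotan II alone and 100% = Melanotan II plus saturating MCL0020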
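system = U2OS cells with stable human MC4R expression | also added = Melanotan II challenge after compound preincubation | dosing = one concentration, 6.5 µM nominal | incubation = compound 30 min, challenge 1 h, detection 1 h | measured by = TR-FRET with Eu-cAMP and labeled anti-cAMP, 671 nm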
FXN GAA850 act – increases GAA850 frataxin promoter reporter activity. HEK293 lucGAA850 FXN promoter luciferase reporter, 24 h; percent of 10 µM SAHA response. activation, % at 6 µM. 360,000 compounds, 0.56% hits;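 active = activation above the average of all compounds screened plus 3 SD, cutoff fixed separately per campaign, cut at about 7.5% in these data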;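 note: 0% = DMSO wells and 100% = 10 µM SAHA wells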
AHR act cf – confirmation of human aryl hydrocarbon receptor activators. shares compounds with AHR act. human cells, AHR-responsive luciferase reporter, luminescence. activation, % at 9 µM. 2,300 compounds, 87% hits; in the data active = activation above about 49%;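 note: HepG2 hepatoma cells carrying a DRE-driven firefly luciferase reporter; 0% = vehicle wells and 100% = reference agonist wells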
PXR act counter – activates human PXR in AHR activator counter-screen; cell-based PXR reporter, luciferase luminescence; shares compounds with AHR act; 2,300 compounds, 88% hits; activation, % at 11.6 µM; AID 434939; in the data active = activation above about 11%;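 note: human hepatoma DPX-2 cells expressing full-length human PXR; 0% = DMSO and 100% = reference agonist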
GAA30 FXN cntr – activates GAA30 frataxin promoter, counter-screen for GAA850 activators | shares compounds with FXN GAA850 act | HEK293 lucGAA30 FXN promoter luciferase, 24 h; DMSO = 0%, 5 µM ipriflavone = 100% | activation, % at 6 µM | 1,900 compounds, 66% hits;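 active = mean activation above the mean of solvent-only control wells plus 3 SD, cut at about 22% in these data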;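 note: counterscreen of GAA850 promoter hits where activity marks nonselective or luminescence artifacts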
FXN GAA850 conf – GAA850 FXN promoter activation confirmation | shares compounds with FXN GAA850 act | activation, % at 6 µM | HEK293 lucGAA850 FXN promoter luciferase reporter, 24 h; 100% = activation by SAHA | 1,900 compounds, 86% hits;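 active = mean activation above a set limit taken from the primary screen, cut at about 8% in these data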;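 note: 0% = DMSO wells and 100% = 10 µM SAHA wells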
Starred values were filed as active, the others as inactive; · = no result shown.

SMILES	MC4R ag barr	HTR2A ag	AHR act	MC4R antag cAMP	FXN GAA850 act	AHR act cf	PXR act counter	GAA30 FXN cntr	FXN GAA850 conf
O=C(OCc1cc(=O)n2ccsc2n1)c1ccccc1O	-2	8	0	3	4	·	·	·	·
Fc1ccccc1Nc1nc2ccccc2n2nnnc12	0	-3	96*	-11	8.2*	74*	11*	106*	42*
Cc1cc2c([nH]c3ccccc32)c2c1OC(C)(C)C=C2	3	2	102*	2	8.2*	119*	72*	124*	46*
Cn1/c(=N\NC(=O)c2ccccc2Cl)sc2ccccc21	-1	2	136*	-7	8.1*	126*	53*	104*	27*
Cc1cccc2sc(N3CCN(C(=O)C4COc5ccccc5O4)CC3)nc12 (stereo not given)	-1	6	-3	6	0	·	·	·	·
O=C1C(Cc2ccccc2)Nc2ncnc(N3CCN(c4ccccc4)CC3)c2N1Cc1ccc(Cl)cc1 (stereo not given)	-4	-27	2	3	-3	·	·	·	·
COc1cc(/C=C(\C#N)c2nc3ccccc3[nH]2)ccc1OC(=O)c1ccco1	0	-1	100*	-9	7.8*	29	14*	119*	35*
C[C@H](CO)N1C[C@H](C)[C@@H](CN(C)S(=O)(=O)c2cccs2)Oc2c(NC(=O)CCC(F)(F)F)cccc2C1=O	-1	2	-1	7	-1	·	·	·	·
CC(C)NC(=O)C1(C)CN(S(C)(=O)=O)CC(=O)N1Cc1ccco1 (stereo not given)	·	0	·	·	·	·	·	·	·
C=CCc1c(C)nc(-c2ccccc2)nc1Nc1ccccc1O	0	-3	121*	12	7.9*	88*	134*	30*	21*
Cc1c(C)n2c(SCC(=O)N3CCCCC3)nnc2[nH]c1=O	-2	2	-1	-2	0	·	·	·	·
O=C(CNc1ccc2c(c1)OCO2)N/N=C\c1cn(Cc2ccccc2)c2ccccc12	2	-5	41	13	3	·	·	·	·
Cc1[nH]c2ccccc2c1C(=O)/C=C/c1ccccc1Cl	0	-5	147*	-10	7.7*	123*	72*	117*	44*
C=CCNc1ncnc2c1ncn2[C@H]1CN(Cc2cc(OC)c(OC)c(OC)c2)C[C@@H](CO)O1	-3	0	·	9	2	·	·	·	·
Nc1nc(-c2cccnc2)nc2sc3c(c12)CCCC3	-1	2	118*	-11	10*	90*	72*	108*	53*
CCCc1ccc2ccc3ccccc3c2n1	·	-1	·	·	·	·	·	·	·
CC1Cc2ccccc2N1C(=O)COc1ccc2c(c1)OCO2 (stereo not given)	1	-1	84*	9	8.0*	95*	66*	79*	24*
CCN1C(=O)[C@H]2[C@@H](c3ccc(-c4ccc5c(c4)OCO5)c(OC)c3)N[C@@](C)(C(=O)OC)[C@H]2C1=O	1	3	0	1	0	·	·	·	·
Cc1cccc(Nc2nc(-c3cccs3)cs2)n1	0	-4	87*	3	7.7*	161*	21*	115*	41*
COc1ccccc1-c1sc2ccccc2c1-c1ccc2c(c1)OCO2	2	-2	33	11	2	·	·	·	·
CCC(=O)Nc1nc(C)c(-c2csc(Nc3cccc(C(=O)O)c3)n2)s1	0	1	21	16	0	·	·	·	·
Clc1nc2ccccc2cc1/C=N/Nc1nc2ccccc2[nH]1	-2	-4	83*	-10	8.4*	73*	21*	128*	44*
CN[C@H]1C[C@H]2c3cc(N4CCN(C)CC4)ccc3CCN2C(=O)[C@H]1[C@H](C)O	2	2	·	-2	1	·	·	·	·
NC(=O)C1CCN(C(=O)c2ccc(NS(=O)(=O)/C=C/c3ccccc3)cc2)CC1	-1	0	·	7	2	·	·	·	·
Fc1ccc(-c2cnn3c(-c4ccncc4)ccnc23)cc1	-1	-2	135*	9	8.6*	45	27*	96*	30*
SMILES	MC4R ag barr	HTR2A ag	AHR act	MC4R antag cAMP	FXN GAA850 act	AHR act cf	PXR act counter	GAA30 FXN cntr	FXN GAA850 conf
Cc1ccc2nc(N/N=C/c3ccco3)cc(C)c2c1	0	-8	121*	19	8.2*	177*	23*	104*	44*
COCCn1c(SCC(=O)Nc2ccccc2OC)nc2c([nH]c3ccccc32)c1=O	2	5	85*	-2	8.0*	84*	179*	14	7.9*
Cn1c(/C=N/Nc2nc3ccccc3[nH]2)nc2ccccc21	-4	-5	88*	2	8.5*	60*	9	-33	-10
CCc1ccc2oc(-c3cc(N)cc(C)c3O)nc2c1	0	3	114*	0	7.7*	117*	12*	81*	40*
CCOc1cc(C)nc(N2CCC(C(=O)NCC3CCCO3)CC2)n1 (stereo not given)	0	8	·	2	-1	·	·	·	·
COc1ccc(NC2CCCN(C(=O)C3(C)CCCCC3)C2)cc1OC (stereo not given)	1	-5	9	-2	0	·	·	·	·
O=C(O)c1ccc(CSc2nc3ccc(N4C(=O)C5C6C=CC(C6)C5C4=O)cc3s2)cc1 (stereo not given)	-1	0	5	14	0	·	·	·	·
Clc1ccc(-c2cn3cc(Br)ccc3n2)cc1Cl	4	-2	90*	-10	8.2*	137*	16*	71*	22*
CN1CCSc2ccc(C(=O)Nc3ccc(Cl)cc3)cc21	6	-7	215*	3	7.8*	135*	70*	120*	45*
Cc1cccc(NC(=O)CN(C)C(=O)Cc2ccc(-c3ccccc3)cc2)c1C	3	-1	·	5	1	·	·	·	·
COc1cc(/C=N/Nc2ccc(C(F)(F)F)cn2)ccc1O	0	2	6	4	4	·	·	·	·
OC[C@@H]1CN(Cc2ccco2)C[C@H](n2cnc3c(NC4CC4)ncnc32)O1	0	-1	·	12	1	·	·	·	·
COCC(=O)Nc1nnc(-c2ccc(C(C)(C)C)cc2)s1	0	6	86*	0	8.3*	99*	30*	124*	37*
CC(=O)Nc1sc2c(c1-c1nc3ccccc3s1)CCN(C(C)C)C2	2	-9	172*	4	34*	70*	·	-33	91*
CC(C)c1ccc(NC(=O)N2CCc3ccccc3C2)cc1	-2	-4	114*	-3	9.0*	96*	93*	113*	32*
